PubChem BioAssay
The source made the active and inactive calls. Rule as the data show it, unless noted: active = inhibition above about 30%; inactive = the rest.

Assays:
[1] = reduced viability of SK-BR-3 breast cancer cells – cell-based, 24 h, human, pilot screen (AID 572;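 active = viability at or below 10% of carrier control in both of two separate runs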;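 also: compound exposure lasted between 18 and 24 h rather than exactly 24 h; 100% = carrier-treated control wells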); conditions: SK-BR-3 viability, CellTiter-Glo luminescence, at 10 µM, stronger effect = lower value
[2] = HUVEC growth inhibition – cell-based, human, primary screen (AID 575;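 active = viability at or below 30% in both replicate assays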;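 also: 100% = median of untreated cell wells with 0.1% DMSO on each plate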); conditions: HUVEC proliferation, CellTiter-Glo luminescence, 72 h; at 10 µM; stronger effect = lower value
Procedure, shortened: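 Assay system: Primary human umbilical vein endothelial cells | Quantity: 1250 cells per well | Medium: Supplemented EBM, 2% fetal bovine serum | Detection: CellTiter-Glo luminescence measuring cellular ATP | Read-out: % viability vs DMSO wells | Plate: Collagen-coated 384-well format | Times: 72 h exposure, 37 °C, 5% CO2, 30 min RT equilibration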

[3] = H69AR cell proliferation blockers – human, duplicate replicates, primary screen (AID 580;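 active = viability at or under a set limit in both replicates, limit being median viability minus 3 SD, cut at about 48% in these data, passing the limit was not always enough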;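 also: 100% = mean luminescence of untreated wells and 0% = no signal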); conditions: H69AR lung tumor cells viability, ATP luminescence, 72 h; at 10 µM; stronger effect = lower value
[4] = MRP1 drug-resistance reversers in H69AR cells – cell-based, doxorubicin co-treatment, pilot screen (AID 601;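 active = viability loss from added drug above about 55%, and viability with drug at most 40%, in both replicates, limit read from the data, passing the limit was not always enough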); conditions: CellTiter-Glo, 72 h, at 10 µM; for differential viability (reversal): stronger effect = higher value
[5] = yeast transport mutant growth inhibition pilot in 384-well plates, post-Golgi transport modulator project (AID 636; in the data active = inhibition above about 31%); conditions: absorbance 615 nm, about 18 h, stronger effect = higher value
[6] = growth suppression of yeast trafficking mutant, preliminary HTS, modulators of trafficking downstream of Golgi apparatus project, 1536-format plate, OD 615 nm (AID 637); conditions: yeast transport mutant growth, absorbance 615 nm, 18 h; stronger effect = higher value
[7] = H69AR cells + 2 uM doxorubicin, measured here: viability with 2 uM doxorubicin, stronger effect = lower value
[8] = H69AR cells, compound alone cytotoxicity

Row | SMILES | viability [1] | viability [2] | viability [3] | differential viability (reversal) ([4]; H69AR cells + 2 uM doxorubicin) | viability [4, 7] [%] | viability [4, 8] [%] | inhibition [5] | inhibition [6]
1 | Cc1cc(=O)oc2cc(OCC(=O)OCC(=O)N3CCc4ccccc43)ccc12 | 103% (inactive) | 101% (inactive) | 93.2% (inactive) | -2.07% (inactive) | 95.3 | 93.2 | -8.38% (inactive) | -4.55% (inactive)
2 | c1cc2c(cc1Cn1cnnn1)OCO2 | 96% (inactive) | 96.9% (inactive) | 105% (inactive) | 12.3% (inactive) | 92.7 | 105 | -1.95% (inactive) | 4.26% (inactive)
3 | O=C(Nc1cccnc1)c1cc2c(ccc3ccccc32)o1 | 96% (inactive) | 97.3% (inactive) | 84.9% (inactive) | 0.36% (inactive) | 84.5 | 84.9 | -0.13% (inactive) | -3.45% (inactive)
4 | Cc1[nH]nc2c1C(c1ccc(F)cc1)C1=C(CC(C)(C)CC1=O)N2 (stereo not drawn) | 126% (inactive) | 102% (inactive) | 87.4% (inactive) | -0.39% (inactive) | 87.8 | 87.4 | -5.14% (inactive) | 3.97% (inactive)
5 | COC(=O)c1nnn(-c2ccccc2)c1N | 103% (inactive) | 100% (inactive) | 103% (inactive) | -1.73% (inactive) | 105 | 103 | -1.82% (inactive) | 3.61% (inactive)
6 | Cc1ccc(NC(=O)CSc2nnc(-c3ccc(S(=O)(=O)N4CCOCC4)cc3)n2C)cc1 | 102% (inactive) | 104% (inactive) | 98.4% (inactive) | 3.83% (inactive) | 94.6 | 98.4 | -3.33% (inactive) | -1.64% (inactive)
7 | Cc1nc2c(-c3ccccc3)c(C)[nH]n2c(=O)c1Cl | 93% (inactive) | 72.7% (inactive) | 77.5% (inactive) | -19.2% (inactive) | 96.8 | 77.5 | -0.55% (inactive) | 11.8% (inactive)
8 | O=C1C2CCCN2C(c2ccccc2)N1c1ccc(Cl)cc1 (stereo not drawn) | 110% (inactive) | 79.1% (inactive) | 104% (inactive) | 19% (inactive) | 85.2 | 104 | -4.67% (inactive) | -5.82% (inactive)
9 | CCOc1ccccc1-c1nc(-c2ccc(C)nc2OC)no1 | 123% (inactive) | 95.9% (inactive) | 81.9% (inactive) | -0.315% (inactive) | 82.2 | 81.9 | -0.78% (inactive) | 5.74% (inactive)
10 | CC1CN(C(=O)CSc2ncnc3sccc23)CC(C)O1 (stereo not drawn) | 80% (inactive) | 103% (inactive) | 99.6% (inactive) | -2.15% (inactive) | 102 | 99.6 | -5.75% (inactive) | 0% (inactive)
11 | CC(C)NC(=O)Nc1cccs1 | 115% (inactive) | 99.5% (inactive) | 92.1% (inactive) | -3.51% (inactive) | 95.6 | 92.1 | 2.47% (inactive) | -0.82% (inactive)
12 | CCC(C(=O)N1CCc2cc(OC)c(OC)cc2C1)c1ccccc1 (stereo not drawn) | 99% (inactive) | 109% (inactive) | 94.5% (inactive) | 2.46% (inactive) | 92 | 94.5 | -4.52% (inactive) | -11.9% (inactive)
13 | O=C(Nc1ccc(NC(=O)c2ccco2)nc1)c1cccnc1 | 102% (inactive) | 121% (inactive) | 88.7% (inactive) | -1.89% (inactive) | 90.6 | 88.7 | -7.4% (inactive) | 0.65% (inactive)
14 | COc1ccc(NC(=O)CSc2ccccn2)cc1OC | 87% (inactive) | 97.3% (inactive) | 95.1% (inactive) | 20.2% (inactive) | 74.9 | 95.1 | 2% (inactive) | 1.82% (inactive)
15 | O=c1c2cnn(-c3ccccc3)c2ncn1/N=C/c1ccncc1 | 125% (inactive) | 108% (inactive) | 101% (inactive) | 18.9% (inactive) | 82.2 | 101 | -5.07% (inactive) | -4.91% (inactive)
16 | Cc1ccc(C)c(-n2nnnc2SCC(=O)NCCC2=CCCCC2)c1 | 91% (inactive) | 73.5% (inactive) | 93.2% (inactive) | -11.3% (inactive) | 105 | 93.2 | -4.66% (inactive) | 2.36% (inactive)
17 | O=C(c1nn2cccnc2c1Cl)N1CCN(c2ccccc2)CC1 | 66% (inactive) | 102% (inactive) | 108% (inactive) | 10.1% (inactive) | 97.8 | 108 | -6.99% (inactive) | 3.82% (inactive)
18 | Nc1cc(N)nc(SCc2ccccc2)n1 | 94% (inactive) | 90.8% (inactive) | 85.6% (inactive) | -6.86% (inactive) | 92.4 | 85.6 | -0.68% (inactive) | 9.27% (inactive)

Row | SMILES | viability [1] | viability [2] | viability [3] | differential viability (reversal) ([4]; H69AR cells + 2 uM doxorubicin) | viability [4, 7] [%] | viability [4, 8] [%] | inhibition [5] | inhibition [6]
19 | CCOC(=O)Nc1cc(OC)c(OC)cc1Cc1nccc2cc(OC)c(OC)cc12 | 113% (inactive) | 95.7% (inactive) | 87.1% (inactive) | 5.61% (inactive) | 81.5 | 87.1 | -2.05% (inactive) | 28.7% (inactive)
20 | Cc1cc(C)n(-c2nc3sc4c(c3c3nnc(SC(C)C)n23)CC(C)(C)OC4)n1 | 96% (inactive) | 96.6% (inactive) | 84.4% (inactive) | 2.36% (inactive) | 82 | 84.4 | 1.23% (inactive) | 17.6% (inactive)
21 | c1ccc2c(NC3CCCC3)nnc(NC3CCCC3)c2c1 | 60% (inactive) | 83.1% (inactive) | 91.4% (inactive) | 1.81% (inactive) | 89.6 | 91.4 | -0.92% (inactive) | -7.46% (inactive)
22 | Cc1nnc(SCCCn2c(N3CCCCC3)nc3c2c(=O)[nH]c(=O)n3C)s1 | 104% (inactive) | 92% (inactive) | 97.4% (inactive) | 10.2% (inactive) | 87.1 | 97.4 | -6.03% (inactive) | 4% (inactive)
23 | O=C(c1ccco1)N1CCN(c2nc(C(F)(F)F)nc3c2nnn3Cc2ccccc2)CC1 | 133% (inactive) | 69.2% (inactive) | 73.3% (inactive) | -2.53% (inactive) | 75.8 | 73.3 | -9.45% (inactive) | -0.16% (inactive)
24 | COc1ccc(NC(=O)CSc2nc3c(c(=O)n2-c2ccc(F)cc2)SCC3)c(OC)c1 | 89% (inactive) | 91.1% (inactive) | 90.7% (inactive) | 13.1% (inactive) | 77.5 | 90.7 | -6.71% (inactive) | 3.87% (inactive)
25 | COC(=O)c1cc(Br)c(=O)n(CCc2ccc(F)cc2)c1 | 78% (inactive) | 118% (inactive) | 100% (inactive) | 8.46% (inactive) | 92 | 100 | -5.27% (inactive) | 3.09% (inactive)
26 | CCCCn1cnc2c(c1=O)c1nc3ccccc3nc1n2Cc1ccc2c(c1)OCO2 | 85% (inactive) | 85.9% (inactive) | 68.9% (inactive) | -5.45% (inactive) | 74.3 | 68.9 | -5.14% (inactive) | -1.82% (inactive)
27 | N=c1nc(N2CCCCC2)cc(N)n1O | 96% (inactive) | 89.3% (inactive) | 99.8% (inactive) | 7.85% (inactive) | 92 | 99.8 | -1.17% (inactive) | -1.83% (inactive)
28 | O=C(O)CCC(=O)NC1CCCCC1NC(=O)CCC(=O)O (stereo not drawn) | 104% (inactive) | 111% (inactive) | 99% (inactive) | 7.37% (inactive) | 91.6 | 99 | -5.47% (inactive) | 0.73% (inactive)
29 | CCn1c(SCC(N)=O)nnc1-c1ccc(S(=O)(=O)N2CCN(C)CC2)cc1 | 97% (inactive) | 105% (inactive) | 95.8% (inactive) | 9.21% (inactive) | 86.6 | 95.8 | 2.93% (inactive) | 6.73% (inactive)
30 | COc1ccc(OC)c(NC(=O)CSc2nnc(-c3ccco3)n2-c2ccccc2)c1 | 59% (inactive) | 83% (inactive) | 90.4% (inactive) | 5.04% (inactive) | 85.4 | 90.4 | -6.3% (inactive) | 3.45% (inactive)
31 | COc1cccc(NC(=O)CC2SC(=Nc3ccccc3)NC2=O)c1 (stereo not drawn) | 70% (inactive) | 106% (inactive) | 92% (inactive) | -6.89% (inactive) | 98.9 | 92 | -6.35% (inactive) | -1.27% (inactive)
32 | OC[C@H]1O[C@@H](n2cnc3c(NC4CCCC4)ncnc32)[C@H](O)[C@@H]1O | 113% (inactive) | 57.6% (inactive) | 74.9% (inactive) | -18.2% (inactive) | 93 | 74.9 | 0.52% (inactive) | -5% (inactive)
33 | CC(C)N(Cc1nc(-c2ccccc2)no1)C(=O)CCCN1C(=O)c2ccccc2C1=O | 104% (inactive) | 112% (inactive) | 97.9% (inactive) | 15.7% (inactive) | 82.2 | 97.9 | -3.12% (inactive) | 0.98% (inactive)
34 | CCN(C(=O)c1cccs1)c1nnc(-c2ccncc2)s1 | 105% (inactive) | 120% (inactive) | 92.5% (inactive) | 7.03% (inactive) | 85.5 | 92.5 | -3.33% (inactive) | 2.91% (inactive)
35 | O=C(NC(=O)c1ccc(Cl)cc1)Nc1cc(N2CCCCC2)ncn1 | 85% (inactive) | 93.9% (inactive) | 91.1% (inactive) | -1.91% (inactive) | 93 | 91.1 | -7.4% (inactive) | 3.87% (inactive)
36 | Cc1ccc2c(c1)C(N1CCCC1=O)CC(c1ccco1)N2 (stereo not drawn) | 108% (inactive) | 74.7% (inactive) | 68.7% (inactive) | 2.15% (inactive) | 66.6 | 68.7 | -5.6% (inactive) | -6.51% (inactive)
